Here are results for 1 compound from article PMC5621377 (Clinical cancer research : an official journal of the …, 2016).

“Also recorded” adds a separate entry of the source.

The term Tmax denotes the time at which the peak concentration occurs.

Data set [1] can be described thus: Pharmacokinetics, plasma LC-MS/MS, non-compartmental analysis. The class given is in vivo, human. The gist of the method: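 Oral daily dosing at 50–1,200 mg/day. On Cycle 1 Days 1 and 18/21, blood was drawn pre-dose and at 0.5, 1, 2, 4, 6, 8 and 24 h, with further trough days. Parent drug and a metabolite in plasma were measured by validated LC-MS/MS (LLOQ 1.0 ng/mL). Non-compartmental analysis was used. Dose proportionality was fitted as ln(Cmax or AUC0–24) = α + β ln(dose). T1/2,acc came from the accumulation ratio; steady state was judged from troughs.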

The subject of data set [2] is Ki67 and phosphorylated Rb [pRb]. Put plainly: Pharmacodynamic biomarkers by immunohistochemistry in skin and tumor biopsies. It is filed as in vivo, human.
Data set [3] deals with Rb+ advanced solid tumors or lymphomas. Nature of the data set: Clinical activity, radiographic response. It is filed as in vivo, human. The method in brief: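 Oral test compound given daily on a 3-weeks-on/1-week-off schedule (50–1,200 mg/day) or a continuous 28-day schedule (600 mg/day). Response was assessed by CT or MRI per RECIST 1.0 for solid tumors or IWG criteria for lymphomas. Scans were done at the end of every second cycle for six cycles, then every third cycle, and at end of treatment. Patients receiving at least one dose were included; analyses were descriptive.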

Another data set has as its system Jeko-1 MCL xenograft. Particulars: doses comparable to those achievable in humans; cited from earlier work.
The conditions of data set [4]: ref unpublished data; cited from earlier work.

For `CN(C)C(=O)c1cc2cnc(Nc3ccc(N4CCNCC4)cn3)nc2n1C1CCCC1` [ribociclib], in data set [1] (at the RDE (600 mg/day 3-weeks-on/1-week-off), oral), the “mean effective half-life based on accumulation ratio (T1/2, acc)” value turned out to be 32.6 h. Moreover, the “dose proportionality of Cmax and AUC” value in data set [1] (dose range 50–1,200 mg/day) is on record as “slightly higher than dose proportional; also recorded: slightly more than proportional to dose”. In data set [1] (human, plasma, po), the time of peak concentration (Tmax) fell in the range of 1 to 5 h. Also, the “steady state reached by” value in data set [1] (trough concentrations after repeated daily dosing) is around 8 days. For the same compound, the “post-treatment changes in pRb in tumor samples” value in data set [2] (16 paired tumor biopsies) is “not significant or consistent”. For the same compound, the “change of Ki67 in tumor biopsies” value in data set [2] (19 paired tumor biopsies, baseline to Day 15 of Cycle 1 or 2) is recorded as “reductions of Ki67 from baseline were observed at higher ribociclib doses”. For the same compound, the “change of pRb in skin samples” value in data set [2] (46 paired skin biopsies) is given as “Mean decreases of pRb in skin samples were observed at all dose levels”. Moreover, the “change of Ki67 in skin biopsies” value in data set [2] (48 paired skin biopsies, baseline to Day 15 of Cycle 2) is listed as “post-treatment reductions of Ki67 were observed across all dose levels”. In addition, in data set [3] (132 patients), the “patients with best response of stable disease” value is recorded as 43; the “stable disease as best overall response by RECIST, patients” value is recorded as 41; the “stable disease as best overall response per IWG, patients” value is reported as “two”. Besides, in data set [3] (132 patients, RECIST), the partial response rate is 2.3%. The “stable disease as best overall response, rate” value in data set [3] (RECIST plus IWG, 132 patients) worked out at 32.6%. Also, in data set [3] (one patient with teratoma, 400 mg/day 3-weeks-on/1-week-off), the time on therapy amounted to 100 weeks. For the same compound, in data set [3] (patient with liposarcoma, 600 mg/day continuous, past cut-off date), the time on therapy amounted to 102 weeks. Further, the “tumor response in xenograft” value in the data set with Jeko-1 MCL xenograft is reported as “complete regressions”. In data set [4], the “nonclinical toxicity finding, bone marrow” value is on record as “hypocellularity”; the “nonclinical toxicity finding, cardiac” value is “prolongation of the average QTc”; the “nonclinical toxicity finding, lymphoid system” value is on record as “lymphoid depletion”; the “nonclinical toxicity finding, testes” value is “atrophy”.
